Columns and labels:
[1] = Effect on Syrian hamster splenocytes proliferation assessed as stimulation index by BrdU-incorporation based colorimetric analysis; assay type: ADME, cell-based, Mesocricetus auratus; details: splenocyte
Procedure, shortened: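 Hamster spleens dissociated through strainers, red cells lysed, cells washed in RPMI. Plated in triplicate at 10⁵ cells per well with several doses of compound. 1% DMSO served as negative control, concanavalin A as positive control. Proliferation read by colorimetric BrdU incorporation. Index is mean OD450 of compound wells divided by mean OD450 of medium plus 1% DMSO wells, with 1 meaning no effect.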

Ancylostoma ceylanicum [2] = assay: Anthelmintic activity against Ancylostoma ceylanicum isolated from infected Syrian hamster feces assessed as survival rate at 25 ug/ml measured on day 2 relative to control; assay type: functional; details: 48 h
Ancylostoma ceylanicum [3] = assay: Anthelmintic activity against Ancylostoma ceylanicum isolated from infected Syrian hamster feces assessed as survival rate at 25 ug/ml measured on day 1 relative to control; assay type: functional; details: 24 h
Ancylostoma ceylanicum [4] = assay: Anthelmintic activity against Ancylostoma ceylanicum isolated from infected Syrian hamster feces assessed as survival rate at 25 ug/ml measured on day 5 (reference value: >95%); assay type: functional; details: 120 h
Ancylostoma ceylanicum [5] = assay: Anthelmintic activity against Ancylostoma ceylanicum isolated from infected Syrian hamster feces assessed as survival rate at 25 ug/ml measured on day 3 relative to control; assay type: functional; details: 72 h
Ancylostoma ceylanicum [6] = assay: Anthelmintic activity against Ancylostoma ceylanicum isolated from infected Syrian hamster feces assessed as survival rate at 25 ug/ml measured on day 4 relative to control; assay type: functional; details: 96 h
Ancylostoma ceylanicum [7] = assay: Anthelmintic activity against Ancylostoma ceylanicum isolated from infected Syrian hamster feces assessed as mortality at 10 ug/ml measured on day 3 relative to control; assay type: functional; details: 72 h
[8] = Toxicity in po dosed rat; assay type: organism-based; details: in vivo
Ancylostoma ceylanicum [9] = assay: Anthelmintic activity against Ancylostoma ceylanicum isolated from infected Syrian hamster feces assessed as motility at 25 ug/ml measured on day 5; assay type: functional
Procedure, shortened: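 Adult worms from hamster intestine washed in RPMI with fungizone (25 μg/mL) and 20× pen/strep, held overnight at 37 °C, 5% CO2 in that medium plus 50% FBS. Compound added from DMSO stock to 1% DMSO final; 1% DMSO negative control. Motility scored on a 0–3 scale, worms stimulated by microscope light and heat and gentle manipulation.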

Compound: C=CC(C)(C)c1cc([C@@H]2CC(=O)c3c(O)cc(O)c(CC=C(C)C)c3O2)c(O)cc1O
- Ratio [1]: 0.8 to 1
- survival at 25 µg/mL (Ancylostoma ceylanicum [2]): 100%
- survival at 25 µg/mL (Ancylostoma ceylanicum [3]): 100%
- survival at 25 µg/mL (Ancylostoma ceylanicum [4]): 100%
- survival at 25 µg/mL (Ancylostoma ceylanicum [5]): 100%
- survival at 25 µg/mL (Ancylostoma ceylanicum [6]): 100%

Compound: CC(C)=CCc1c(O)cc(O)c2c1O[C@H](c1ccc(O)cc1O)CC2=O [LEACHIANONE G]
- Ratio [1]: 0.8 to 1
- survival at 25 µg/mL (Ancylostoma ceylanicum [2]): 97%
- survival at 25 µg/mL (Ancylostoma ceylanicum [3]): 100%
- survival at 25 µg/mL (Ancylostoma ceylanicum [4]): 87%
- survival at 25 µg/mL (Ancylostoma ceylanicum [5]): 93%
- survival at 25 µg/mL (Ancylostoma ceylanicum [6]): 93%

Compound: CC(C)=CCc1c(O)c(O)cc2c1O[C@H](c1ccc(O)cc1)CC2=O
- Ratio [1]: 0.8
- survival at 25 µg/mL (Ancylostoma ceylanicum [2]): 97%
- survival at 25 µg/mL (Ancylostoma ceylanicum [3]): 100%
- survival at 25 µg/mL (Ancylostoma ceylanicum [4]): 83%
- survival at 25 µg/mL (Ancylostoma ceylanicum [5]): 90%
- survival at 25 µg/mL (Ancylostoma ceylanicum [6]): 83%

Compound: CC(C)=CCc1c(O)ccc2c1O[C@H](c1ccc(O)cc1O)CC2=O
- Ratio [1]: 0.8 to 1
- survival at 25 µg/mL (Ancylostoma ceylanicum [2]): 100%
- survival at 25 µg/mL (Ancylostoma ceylanicum [3]): 100%
- survival at 25 µg/mL (Ancylostoma ceylanicum [4]): 80%
- survival at 25 µg/mL (Ancylostoma ceylanicum [5]): 90%
- survival at 25 µg/mL (Ancylostoma ceylanicum [6]): 80%

Compound: COc1cc2c(cc1OC)[C@]1(O)C(=O)c3ccc4c(c3O[C@@H]1CO2)C=CC(C)(C)O4 [TEPHROSIN]
- mortality at 10 µg/mL (Ancylostoma ceylanicum [7]): 100%
- Ratio [1]: 0.8 to 1
- survival at 25 µg/mL (Ancylostoma ceylanicum [2]): 3%
- survival at 25 µg/mL (Ancylostoma ceylanicum [3]): 77%
- survival at 25 µg/mL (Ancylostoma ceylanicum [4]): 0%
- survival at 25 µg/mL (Ancylostoma ceylanicum [5]): 0%
- survival at 25 µg/mL (Ancylostoma ceylanicum [6]): 0%

Compound: C=CC(C)(C)c1cc([C@@H]2CC(=O)c3ccc(O)c(CC=C(C)C)c3O2)c(O)cc1O
- Ratio [1]: 0.8 to 1
- survival at 25 µg/mL (Ancylostoma ceylanicum [2]): 100%
- survival at 25 µg/mL (Ancylostoma ceylanicum [3]): 100%
- survival at 25 µg/mL (Ancylostoma ceylanicum [4]): 90%
- survival at 25 µg/mL (Ancylostoma ceylanicum [5]): 100%
- survival at 25 µg/mL (Ancylostoma ceylanicum [6]): 97%

Compound: COc1ccc2c(c1)O[C@@H]1c3ccc(O)cc3OC[C@H]21
- Ratio [1]: 0.8 to 1
- survival at 25 µg/mL (Ancylostoma ceylanicum [2]): 100%
- survival at 25 µg/mL (Ancylostoma ceylanicum [3]): 100%
- survival at 25 µg/mL (Ancylostoma ceylanicum [4]): 100%
- survival at 25 µg/mL (Ancylostoma ceylanicum [5]): 100%
- survival at 25 µg/mL (Ancylostoma ceylanicum [6]): 100%

Compound: CC(C)=CCC/C(C)=C/Cc1c(O)ccc2c1O[C@H](c1ccc(O)cc1O)CC2=O
- Ratio [1]: 0.8 to 1
- survival at 25 µg/mL (Ancylostoma ceylanicum [2]): 100%
- survival at 25 µg/mL (Ancylostoma ceylanicum [3]): 100%
- survival at 25 µg/mL (Ancylostoma ceylanicum [4]): 93%
- survival at 25 µg/mL (Ancylostoma ceylanicum [5]): 100%
- survival at 25 µg/mL (Ancylostoma ceylanicum [6]): 100%

Compound: COc1cc2c(cc1OC)[C@@H]1C(=O)c3ccc4c(c3O[C@@H]1CO2)C=CC(C)(C)O4 [DEGUELIN]
- Ratio [1]: 0.8 to 1
- survival at 25 µg/mL (Ancylostoma ceylanicum [2]): 50%
- survival at 25 µg/mL (Ancylostoma ceylanicum [3]): 100%
- survival at 25 µg/mL (Ancylostoma ceylanicum [4]): 0%
- survival at 25 µg/mL (Ancylostoma ceylanicum [5]): 40%
- survival at 25 µg/mL (Ancylostoma ceylanicum [6]): 0%

Compound: C=C(C)[C@H]1Cc2c(ccc3c2O[C@@H]2COc4cc(OC)c(OC)cc4[C@@H]2C3=O)O1 [ROTENONE]
- LD50 [8]: 132 to 1500 mg/kg

Compound: Oc1ccc2c(c1)OC[C@@H]1c3cc4c(cc3O[C@H]21)OCO4 [(+)-MAACKIAIN]
- Ratio [1]: 1
- survival at 25 µg/mL (Ancylostoma ceylanicum [2]): 93%
- survival at 25 µg/mL (Ancylostoma ceylanicum [3]): 100%
- survival at 25 µg/mL (Ancylostoma ceylanicum [4]): 73%
- Activity (Ancylostoma ceylanicum [9]): 80%
- survival at 25 µg/mL (Ancylostoma ceylanicum [5]): 83%
- survival at 25 µg/mL (Ancylostoma ceylanicum [6]): 80%

— ChEMBL document CHEMBL3867451, “Phenolic Metabolites of Dalea ornata Affect Both Survival and Motility of the Human Pathogenic Hookworm Ancylostoma ceylanicum” (J Nat Prod, 2016)
